In ChEMBL document CHEMBL3792328, “Diketopiperazines from Costa Rican endolichenic fungus Colpoma sp. CR1465A” (2016):

How the values were obtained:
Assay type in all cases: functional
Candida albicans [1] = assay: Fungicidal activity against Candida albicans ATCC 10231 after 48 hrs by broth-dilution method; conditions: ATCC 10231, 48 h, read-out: MFC99.9
Method in brief: (§1)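 Standardized ATCC strains were tested in triplicate by broth dilution. The panel comprised Gram-negative E. coli, Gram-positive B. subtilis and S. aureus, and the yeasts S. cerevisiae and C. albicans. Minimum inhibitory concentration was determined for the growth-inhibition lines. Minimum fungicidal concentration was determined for the fungicidal yeast lines.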

Escherichia coli = assay: Antibacterial activity against Escherichia coli ATCC 25922 after 12 hrs by broth-dilution method; conditions: ATCC 25922, 12 h; method in brief: as §1
Saccharomyces cerevisiae [2] = assay: Fungicidal activity against Saccharomyces cerevisiae ATCC 9763 after 48 hrs by broth-dilution method; conditions: ATCC 9763, 48 h, read-out: MFC99.9; method in brief: as §1
Staphylococcus aureus = assay: Antibacterial activity against Staphylococcus aureus BAA-2313 after 12 hrs by broth-dilution method; conditions: BAA-2313, 12 h; method in brief: as §1
Saccharomyces cerevisiae [3] = assay: Antifungal activity against Saccharomyces cerevisiae ATCC 9763 after 12 hrs by broth-dilution method; conditions: ATCC 9763, 12 h; method in brief: as §1
Candida albicans [4] = assay: Antifungal activity against Candida albicans ATCC 10231 after 12 hrs by broth-dilution method; conditions: ATCC 10231, 12 h; method in brief: as §1
Bacillus spizizenii = assay: Antibacterial activity against Bacillus subtilis ATCC 6633 after 12 hrs by broth-dilution method; conditions: ATCC 6633, 12 h; method in brief: as §1

C[C@@H]1NC(=O)[C@@H]2CCCN2C1=O
> 200 µg/mL: MFC (Candida albicans [1]) | MIC (Escherichia coli) | MFC (Saccharomyces cerevisiae [2]) | MIC (Staphylococcus aureus) | MIC (Saccharomyces cerevisiae [3]) | MIC (Candida albicans [4]) | MIC (Bacillus spizizenii)

O=C(O)C[C@@H]1NC(=O)[C@@H]2CCCN2C1=O
> 200 µg/mL: MFC (Candida albicans [1]) | MIC (Escherichia coli) | MFC (Saccharomyces cerevisiae [2]) | MIC (Staphylococcus aureus) | MIC (Saccharomyces cerevisiae [3]) | MIC (Candida albicans [4]) | MIC (Bacillus spizizenii)

O=C1NCC(=O)N2CCC[C@H]12
> 200 µg/mL: MFC (Candida albicans [1]) | MIC (Escherichia coli) | MFC (Saccharomyces cerevisiae [2]) | MIC (Staphylococcus aureus) | MIC (Saccharomyces cerevisiae [3]) | MIC (Candida albicans [4]) | MIC (Bacillus spizizenii)

O=C(O)CC[C@H]1NC(=O)[C@@H]2CCCN2C1=O
> 200 µg/mL: MFC (Candida albicans [1]) | MIC (Escherichia coli) | MFC (Saccharomyces cerevisiae [2]) | MIC (Staphylococcus aureus) | MIC (Saccharomyces cerevisiae [3]) | MIC (Candida albicans [4]) | MIC (Bacillus spizizenii)

O=C1[C@@H]2CCCN2C(=O)[C@H]2C[C@H](O)CN12
> 200 µg/mL: MFC (Candida albicans [1]) | MIC (Escherichia coli) | MFC (Saccharomyces cerevisiae [2]) | MIC (Staphylococcus aureus) | MIC (Saccharomyces cerevisiae [3]) | MIC (Candida albicans [4]) | MIC (Bacillus spizizenii)

C[C@H]1NC(=O)[C@@H]2CCCN2C1=O
> 200 µg/mL: MFC (Candida albicans [1]) | MIC (Escherichia coli) | MFC (Saccharomyces cerevisiae [2]) | MIC (Staphylococcus aureus) | MIC (Saccharomyces cerevisiae [3]) | MIC (Candida albicans [4]) | MIC (Bacillus spizizenii)

O=C(O)CC[C@H]1NC(=O)[C@H]2CCCN2C1=O
> 200 µg/mL: MFC (Candida albicans [1]) | MIC (Escherichia coli) | MFC (Saccharomyces cerevisiae [2]) | MIC (Staphylococcus aureus) | MIC (Saccharomyces cerevisiae [3]) | MIC (Candida albicans [4]) | MIC (Bacillus spizizenii)

C[C@@H](O)[C@H]1NC(=O)[C@@H]2CCCN2C1=O
> 200 µg/mL: MFC (Candida albicans [1]) | MIC (Escherichia coli) | MFC (Saccharomyces cerevisiae [2]) | MIC (Staphylococcus aureus) | MIC (Saccharomyces cerevisiae [3]) | MIC (Candida albicans [4]) | MIC (Bacillus spizizenii)
